Data published in ChEMBL document CHEMBL3272005 (J Med Chem, 1978).

What was measured:
Salmonella typhimurium [1] = assay: Genotoxicity in Salmonella typhimurium TA-1538 after 2 days by Ames test in presence of C57BL/6J mouse liver S9 fraction relative to control; assay type: toxicity, organism-based; conditions: salmonella enterica subsp. enterica serovar typhimurium, s9, 48 h
[2] = Drug level in ventricular arrthymia patient urine treated with lidocaine at 1.4 mg/min, iv administered for 36 hrs measured after 30 hrs measured after 30 hrs; assay type: ADME, organism-based; conditions: human, in vivo
In short: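 Aliquots were analysed immediately after collection by CIMS stable isotope dilution with deuterated analogues as internal standards. Analysis was run before and after TiCl3 reduction of the urine.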

[3] = Drug level in po dosed human urine treated with lidocaine; assay type: ADME, organism-based; conditions: in vivo
In short: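 Analysed by chemical-ionization MS stable isotope dilution, with deuterated N-hydroxy analogues as internal standards. Samples were measured before and after TiCl3 reduction. Released 2,6-dimethylaniline was followed by m/e 122/124 ratios and by GC-CIMS selected ion monitoring. Values are given as % of dose.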

[4] = Plasma concentration in ventricular arrthymia patient at 1.4 mg/min, iv administered for 36 hrs measured after 30 hrs; assay type: ADME, organism-based; conditions: human
Salmonella typhimurium [5] = assay: Genotoxicity in Salmonella typhimurium TA-1538 after 2 days by Ames test relative to control; assay type: toxicity, organism-based; conditions: salmonella enterica subsp. enterica serovar typhimurium, 48 h
In short: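 Compounds were tested at 1, 10, 100 and 500 μg, added in Me2SO to top agar. His+ revertant colonies were counted after 2 days at 37 °C and compared with Me2SO-only plates.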

Mus musculus = species: Mus musculus; assay: Carcinogenic activity in Swiss albino mouse; assay type: toxicity, organism-based; conditions: in vivo

| Structure (SMILES) | Activity (Salmonella typhimurium [1]) | Drug excretion [2] | Drug excretion [3] | concentration at 30 h [4] | Activity (Salmonella typhimurium [5]) | Activity (Mus musculus) |
| --- | --- | --- | --- | --- | --- | --- |
| CCNCC(=O)Nc1c(C)cccc1C | Non-toxic | metabolite_detected | metabolite_detected | 680 ng/mL | Non-toxic | – |
| Cc1cccc(C)c1N | Non-toxic | – | – | – | Non-toxic | – |
| CCN(CC)CC(=O)N(O)c1c(C)cccc1C | Non-toxic | – | – | – | Non-toxic | Non-toxic |
| CCNCC(=O)N(O)c1c(C)cccc1C | Non-toxic | – | – | – | Non-toxic | Non-toxic |
| [2H]C([2H])(C)N(CC)CC(=O)Nc1c(C)cccc1C | – | metabolite_detected | metabolite_detected | – | – | – |
| [2H]C([2H])(NCC)C(=O)Nc1c(C)cccc1C | – | metabolite_detected | metabolite_detected | – | – | – |
| [2H]C([2H])(C)N(CC(=O)N(O)c1c(C)cccc1C)C([2H])([2H])C | – | – | – | – | – | Non-toxic |
| Cc1cccc(C)c1NO | Non-toxic | metabolite_detected | metabolite_detected | – | Non-toxic | Non-toxic |
| [2H]C([2H])([2H])CNCC(=O)N(O)c1c(C)cccc1C | – | – | – | – | – | Non-toxic |
| Cc1cccc(C)c1N(O)C(=O)CCl | – | – | – | – | – | Non-toxic |
| CCN(CC)CC(=O)Nc1c(C)cccc1C [LIDOCAINE] | – | metabolite_detected | metabolite_detected | 3100 ng/mL | – | – |
